Source: PubChem
T cell modulator: T cell immune modulators affecting CD8 T cell-vesicle binding; 2C CD8+ T cell-vesicle binding, flow cytometry; hits give low values; response (vesicle binding), % at 7 µM; 0.068% of 330,000 active; AID 2052;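 active = response, share of CD8 T cells binding vesicles, and their 90th percentile fluorescence all below set limits, cut at about 80% in these data, passing the limit was not always enough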;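 also: values below 100% mean blocked vesicle binding to the CD8+ T cells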
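Benchmarks: naked versus QL9-loaded vesicles / Assay system: purified 2C TCR transgenic mouse naive CD8+ T cells / Technique: high-throughput flow cytometry with anti-B7-1 and anti-CD8 staining / Timing: Cell–vesicle co-incubation 1.5 h at 37 °C, staining 20 min on ice / Read-out: percent CD8+ FL2 mean versus row control / Probe or stimulus: QL9-loaded Drosophila micro-vesicles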
MCL1-BIM inh: disrupts human MCL1 binding to BIM-BH3 peptide | 0.68% of 320,000 active | Q07820 | inhibition, % at 10.9 µM | GST-MCL1 / FITC-Bim-BH3 fluorescence polarization;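 active = inhibition above the mean inhibition of all tested compounds plus 3 SD, set per campaign, cut at about 40% in these data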;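 also: 0% = DMSO wells and 100% = unlabeled Bim-BH3 peptide control; higher means more loss of mP so more displacement of Bim peptide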
Mcl1-Noxa inh: disrupts binding of human Mcl-1 to Noxa peptide; Q07820; TR-FRET Mcl-1/Noxa peptide binding, 2 h; inhibition, % at 21.7 µM; 1.5% of 220,000 active; AID 1022;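 active = compounds that cut the protein-peptide binding signal by more than 50% relative to plate controls in a single-dose test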;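 also: His-tagged Mcl-1 with rhodamine Noxa BH3 peptide and terbium anti-His antibody; 0% = Mcl-1 plus Noxa peptide wells and 100% = peptide-only wells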
Mcl1 Bid PPI: Mcl-1/Bid interaction inhibition | inhibition, % at 21.7 µM | TR-FRET Mcl-1/Bid-Dy647 peptide binding, 1536-well | 0.97% of 220,000 active | AID 1021 | Q07820;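 active = compounds that cut the binding signal by more than half at the single screening dose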;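 also: His-tagged Mcl-1 with europium anti-His antibody binding Bid BH3 peptide; 0% = Mcl-1 plus peptide wells and 100% = peptide-only wells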
Bim-Mcl-1: human Bim-Mcl-1 interaction inhibition. Bead-based flow cytometry, Bim peptide-Mcl-1 binding. Q07820. AID 1009. 0.1% of 190,000 active. inhibition, % at 10 µM; in the data active = inhibition above about 40%;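 also: 0% = no compound tracer wells and 100% = peptide blocker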
DSG3 Ab inh: human desmoglein-3 autoantibody binding inhibition. P32926. DSG3-coupled beads, scFv-anti-DSG3-GFP binding, flow cytometry; hits give low values. binding (percent of control), % at 10 µM. 0.48% of 310,000 active;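 active = binding more than 3 SD below its plate's average and above zero; inconclusive = below that plate limit but binding exactly zero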;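 also: hits lower antibody fragment binding to DSG3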
Target sequence (P32926 whole entry, looked up, the tested form may be a part): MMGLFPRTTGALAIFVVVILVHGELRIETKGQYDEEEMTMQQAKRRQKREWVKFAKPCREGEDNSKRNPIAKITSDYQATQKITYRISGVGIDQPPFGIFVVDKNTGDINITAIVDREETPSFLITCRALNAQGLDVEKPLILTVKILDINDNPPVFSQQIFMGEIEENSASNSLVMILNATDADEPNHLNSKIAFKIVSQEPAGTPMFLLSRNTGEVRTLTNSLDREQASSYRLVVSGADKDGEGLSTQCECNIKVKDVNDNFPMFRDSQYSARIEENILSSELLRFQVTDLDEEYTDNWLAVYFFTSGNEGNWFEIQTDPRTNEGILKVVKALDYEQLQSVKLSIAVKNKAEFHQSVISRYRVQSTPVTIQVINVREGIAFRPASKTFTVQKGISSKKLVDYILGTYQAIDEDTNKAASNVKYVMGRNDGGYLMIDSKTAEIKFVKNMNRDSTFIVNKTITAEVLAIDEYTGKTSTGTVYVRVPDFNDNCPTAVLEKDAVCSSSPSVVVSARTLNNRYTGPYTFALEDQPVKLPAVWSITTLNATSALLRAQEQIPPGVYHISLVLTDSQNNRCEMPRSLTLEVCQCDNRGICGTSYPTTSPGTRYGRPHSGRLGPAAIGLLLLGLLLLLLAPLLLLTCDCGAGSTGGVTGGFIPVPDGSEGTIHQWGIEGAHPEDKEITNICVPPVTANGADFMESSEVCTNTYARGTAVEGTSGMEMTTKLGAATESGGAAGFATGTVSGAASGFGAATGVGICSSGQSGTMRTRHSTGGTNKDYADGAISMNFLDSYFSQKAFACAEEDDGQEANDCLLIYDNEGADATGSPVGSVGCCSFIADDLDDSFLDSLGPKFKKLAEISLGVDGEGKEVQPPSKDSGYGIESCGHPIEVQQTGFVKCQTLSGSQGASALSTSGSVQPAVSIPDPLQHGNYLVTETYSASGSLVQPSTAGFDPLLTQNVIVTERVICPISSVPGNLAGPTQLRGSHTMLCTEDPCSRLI
* hit, by the source's call; i = inactive; ? = inconclusive; · = no result given; + = active, no number. This is a sample that favours compounds with a hit; in the whole collection about 2.3% have one here.

SMILES	T cell modulator	MCL1-BIM inh	Mcl1-Noxa inh	Mcl1 Bid PPI	Bim-Mcl-1	DSG3 Ab inh
Cc1ccc(NC(=O)CN2C(=O)NC(Cc3c[nH]c4ccccc34)C2=O)cc1 (stereo not given)	350	-5	·	·	·	98
O=C(CCn1c(=O)c2cccn2c2cccnc21)NCCCN1CCN(c2ccc(F)cc2)CC1	·	·	·	·	·	100
C/C(=N\NC(=O)c1ccc2c(c1)OCO2)c1ccc(NC(=O)CCCC(=O)O)cc1	379	·	·	·	·	120
Cc1cc2ccccc2n1CCNC(=O)c1ccccc1	50	26	6	-19	2	?
CN(C(=O)COC(=O)c1cccc(NS(=O)(=O)c2ccc(F)c(F)c2)c1)C1CCS(=O)(=O)C1 (stereo not given)	19*	8	-10	-22	0	99
Cc1nn(C)cc1C(C(=O)NC1CCCCC1)N(C(=O)Cc1cccs1)c1ccc(C(C)C)cc1 (stereo not given)	428	3	0	-8	-2	96
COCCn1cc(C(=O)N2CCC(C)CC2)c2c3ccccc3n(C)c2c1=O	325	8	15	95*	2	99
Cc1ccc(NC(/C=C/N(C)C)=C/C(=O)C(F)(F)F)c(C)c1	275	1	13	-34	-2	100
CCOc1ccc(NC(=O)CSc2nc3ccccc3nc2N2CC(C)OC(C)C2)cc1 (stereo not given)	664	3	·	·	·	108
O=C(CNC(=O)c1ccc(S(=O)(=O)N2CCCC2)cc1)N/N=C/c1ccc(Cl)cc1Cl	252	-3	7	-6	98*	112
CCCCN(CCCNC(=O)c1ccc2c(c1)NC(=O)CN2C)c1ccccc1	·	·	·	·	·	99
COc1ccc(N2CCN(Cc3nc(-c4ccc(Cl)cc4Cl)no3)CC2)cc1	283	1	56*	-79	-1	104
COc1ccc(/C(O)=C2/C(=O)C(=O)N(CCCN3CCOCC3)C2c2ccc(Cl)cc2)cc1 (stereo not given)	·	·	·	·	·	103
COc1ccccc1N1CCN(S(=O)(=O)CCNC(=O)C(C)Oc2ccccc2)CC1 (stereo not given)	·	·	·	·	·	107
Cc1nn(C)cc1C(C(=O)NC1CCCCC1)N(C(=O)Cc1cccs1)c1ccc(F)cc1 (stereo not given)	291	-1	15	6	-8	-2.6*
CCNc1ccc(Br)cc(C(=O)/C=C/c2ccc(Cl)cc2)c1=O	199	-80	82*	20	5	108
O=C(NCCN1C(=O)S/C(=C\c2ccc(Cl)c(Cl)c2)C1=O)C1COc2ccccc2O1 (stereo not given)	35	-10	-5	-43	0	98
CCOc1cc(/C=C2\C(=O)N(c3nc(-c4ccc(Br)cc4)cs3)N=C2c2ccccc2)ccc1O	327	7	94*	81*	-3	89
Cc1nnc(NC(=O)c2ccc(F)c(S(=O)(=O)N3CCCCC3)c2)s1	153	9	·	·	·	114
COc1ccc(S(=O)(=O)Nc2cc(Sc3ncn[nH]3)c(O)c3ccccc23)cc1	·	·	91*	45	0	·
CCC(=O)N1CCN(c2nc3ccc(Br)cc3s2)CC1	504	-1	·	·	·	103
CC(C)CN1CCN=C1Nc1ccccc1	538	10	·	·	·	101
Cc1cc(=O)n2[nH]c(-c3ccsc3-n3c(C)ccc3C)cc2n1	155	28	97*	-87	·	95
Cc1ccc(/C=N/NC(=O)c2cc3c(ccc4ccccc43)o2)cc1[N+](=O)[O-]	146	-4	26	76*	0	98
CCCCn1c(NCc2ccccn2)nc2ccccc21	139	4	23	-11	-4	104
SMILES	T cell modulator	MCL1-BIM inh	Mcl1-Noxa inh	Mcl1 Bid PPI	Bim-Mcl-1	DSG3 Ab inh
CCC(C)(C)n1nnnc1C(C(C)C)N(Cc1ccco1)Cc1cc2cc3c(cc2[nH]c1=O)OCO3 (stereo not given)	123	46*	9	-11	-1	102
O=C(Oc1ccc(-c2cnc3ccccc3n2)cc1)c1cc([N+](=O)[O-])ccc1Cl	335	11	-2	32	-2	·
O=C(NCC(=O)N1CCN(S(=O)(=O)/C=C/c2ccccc2)CC1)c1ccc(Cl)cc1	172	-6	-6	-25	·	73*
CC(C)n1cnc2cc(NCc3ccco3)ccc21	·	7	52*	-53	0	105
O=C(NNC(=S)NC(=O)c1sc2ccccc2c1Cl)c1ccc(Cl)cc1	311	28	53*	40	-4	102
O/C(=C\c1nc2ccccc2[nH]1)c1cccs1	i	14	·	·	·	106
COc1cc(/C=C2\C(=O)N(c3ccc(NC(C)=O)cc3)N=C2c2ccccc2)ccc1O	574	5	58*	-16	-1	97
CC(Sc1ccc(Cl)cc1)C(=O)Nc1ccccc1-c1ccccc1 (stereo not given)	330	3	71*	3	-2	103
OCCCc1nc2n(n1)C(c1cccs1)C=C(c1ccc(Br)cc1)N2 (stereo not given)	635	+	10	-5	2	·
CCOC(=O)c1c(N2C(=O)C=CC2=O)sc(C)c1C	259	21	54*	36	-4	115
CCn1c(SCC(=O)Nc2nc3ccccc3s2)nnc1-c1ccc(Br)cc1	234	-6	9	16	-3	-18*
O=C(OC1CCc2ccccc2C1=O)c1ccccc1O (stereo not given)	132	4	6	54*	0	108
CC(=O)N1CCc2c(sc(NC(=O)c3ccc(S(=O)(=O)N(C)CC4CCCO4)cc3)c2C(N)=O)C1 (stereo not given)	·	·	·	·	·	97
Cc1cc2nc(-c3ccc(SCC(=O)Nc4nccs4)nc3)[nH]c2cc1C	·	·	73*	25	-6	120
COc1ccc(/C=N/NC(=O)c2ccc(C)cc2)cc1CN1CCN(c2ccc(F)cc2)CC1	311	4	12	-53	-1	99
Nc1cccnc1Sc1cc(Cl)c(Cl)cc1Cl	359	0	88*	20	-3	100
Cn1c(SCc2cccc(F)c2)nnc1-c1ccccn1	148	4	11	-16	2	103
O=C(OCC(=O)N1CCCCCC1)c1ccc(F)cc1F	·	·	·	·	·	102
O=C(c1cc(=O)c2ccccc2o1)N1CCN(c2ccccc2F)CC1	236	-4	10	-12	41*	102
CCOC(=O)C1=C(O)/C(=C/c2cc(OC)c(O)c(OC)c2)SC1=Nc1ccc(OC)cc1	·	·	75*	-4	-1	108
CC(=O)c1ccc(-n2c(CCC(=O)O)ccc2-c2cccs2)cc1	515	5	69*	-28	-4	104
COc1ccc(N2CCN(S(=O)(=O)CC34CCC(CC3=O)C4(C)C)CC2)cc1 (stereo not given)	609	10	·	·	·	114
CN=C1S/C(=C\c2ccc(O)c(OC)c2)C(=O)N1C	130	-16	·	·	·	112
CC(=O)N1CCN(C(=O)c2cccc(S(=O)(=O)Nc3c(C)n(C)n(-c4ccccc4)c3=O)c2)CC1	·	·	·	·	·	103
